Source: PMC8865217 (Journal of natural products, 2021)
≈ marks a conversion by molar mass, not a printed value.

Assays:
M. tuberculosis [1] = settings: previous study; cited from earlier work
Interconversion = type: physicochemical; settings: for Relative stability among diastereomers/epimers: hemiaminal equilibrium
M. tuberculosis [2] = assay: MIC against M. tuberculosis, microplate Alamar Blue assay; type: cell-based; settings: Mycobacterium tuberculosis, read-out: MIC value (anti-Mtb)
[3] = target: Mycobacterial ClpC1-NTD (caseinolytic protein C1 N-terminal domain) (Mycobacterium tuberculosis, UniProt P9WPC9); assay: Binding affinity to ClpC1-NTD by surface plasmon resonance; settings: SPR, KD = kd/ka, 1:1 Langmuir model
How it was run: (§1)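 Association (ka) and dissociation (kd) rate constants came from a global fit of double-referenced SPR data to a 1:1 Langmuir model, and KD was calculated as kd/ka. The same procedure was used for the mycobacterial ClpC1 N-terminal domain and for the full-length protein.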

[4] = target: Mycobacterial ClpC1 FL (full-length protein) (Mycobacterium tuberculosis, UniProt P9WPC9); assay: Binding affinity to full-length ClpC1 by surface plasmon resonance; settings: SPR, KD = kd/ka, 1:1 Langmuir model
How it was run: as §1

Mycobacterial ClpC1-NTD (caseinolytic protein C1 N-terminal domain), sequence (P9WPC9 2-144): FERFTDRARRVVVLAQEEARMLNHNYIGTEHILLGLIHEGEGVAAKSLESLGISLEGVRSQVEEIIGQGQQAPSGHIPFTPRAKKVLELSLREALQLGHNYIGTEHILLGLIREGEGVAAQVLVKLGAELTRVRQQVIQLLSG
Mycobacterial ClpC1 FL (full-length protein), sequence (P9WPC9 whole entry): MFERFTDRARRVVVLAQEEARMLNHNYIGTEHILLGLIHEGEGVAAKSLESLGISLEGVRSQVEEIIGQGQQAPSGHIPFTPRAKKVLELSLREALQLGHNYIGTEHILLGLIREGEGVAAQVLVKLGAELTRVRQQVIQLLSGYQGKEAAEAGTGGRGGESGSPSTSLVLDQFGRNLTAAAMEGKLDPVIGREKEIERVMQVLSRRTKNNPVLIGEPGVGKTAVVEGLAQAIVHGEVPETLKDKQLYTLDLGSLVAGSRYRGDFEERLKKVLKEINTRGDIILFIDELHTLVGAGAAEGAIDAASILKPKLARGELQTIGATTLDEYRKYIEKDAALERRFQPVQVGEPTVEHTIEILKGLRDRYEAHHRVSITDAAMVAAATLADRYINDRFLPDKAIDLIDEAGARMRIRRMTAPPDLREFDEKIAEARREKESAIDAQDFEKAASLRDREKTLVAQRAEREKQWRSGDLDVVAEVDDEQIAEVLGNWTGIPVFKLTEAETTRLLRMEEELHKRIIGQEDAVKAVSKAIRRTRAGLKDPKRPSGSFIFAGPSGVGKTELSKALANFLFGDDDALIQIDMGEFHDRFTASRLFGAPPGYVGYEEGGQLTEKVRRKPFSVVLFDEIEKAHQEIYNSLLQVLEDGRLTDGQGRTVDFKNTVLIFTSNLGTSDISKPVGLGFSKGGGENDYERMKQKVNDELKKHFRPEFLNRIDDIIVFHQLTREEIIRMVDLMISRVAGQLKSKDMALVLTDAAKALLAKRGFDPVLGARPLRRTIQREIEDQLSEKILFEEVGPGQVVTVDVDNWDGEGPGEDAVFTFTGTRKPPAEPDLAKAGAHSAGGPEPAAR

In the case of `C/C=C/C[C@@H]1NC(=O)[C@H](CC(C)C)N2C(=O)[C@H](C[C@H](C)[C@H]2O)N(C)C(=O)[C@H](C)NC(=O)[C@H](Cc2ccc(O)c([N+](=O)[O-])c2)NC(=O)[C@H](CC(C)C)N(C)C(=O)[C@H](Cc2cn(C(C)(C)[C@H]3CO3)c3ccccc23)NC1=O` [rufomycin 4], the “MIC value (anti-Mtb)” value (M. tuberculosis [1]) is listed as ~ 0.020 μM.
For `C/C=C/C[C@@H]1NC(=O)[C@H](CC(C)C)N2C(=O)[C@H](C[C@@H](C)[C@H]2O)N(C)C(=O)[C@H](C)NC(=O)[C@H](Cc2ccc(O)c([N+](=O)[O-])c2)NC(=O)[C@H](CC(C)C)N(C)C(=O)[C@H](Cc2cn(C(C)(C)[C@H]3CO3)c3ccccc23)NC1=O` [rufomycin 6], the “Relative stability among diastereomers/epimers” value (Interconversion) was “more stable epimer” and the “Conversion to rufomycin 7” value (Interconversion; slow conversion under aqueous conditions) was ~ 5%.
With `C/C=C/C[C@@H]1NC(=O)[C@H](CC(C)C)N2C(=O)[C@H](C[C@@H](C)[C@@H]2O)N(C)C(=O)[C@H](C)NC(=O)[C@H](Cc2ccc(O)c([N+](=O)[O-])c2)NC(=O)[C@H](CC(C)C)N(C)C(=O)[C@H](Cc2cn(C(C)(C)[C@H]3CO3)c3ccccc23)NC1=O` [rufomycin 7] the “Relative stability among diastereomers/epimers” value (Interconversion) was “most unstable diastereomer” and the “Epimerization to rufomycin 6” value (Interconversion; quickly, during concentration) was ~ 50%.
For `C/C=C/C[C@@H]1NC(=O)[C@H](CC(C)C)N2C(=O)[C@H](C[C@@H](C)[C@H]2OCCCC)N(C)C(=O)[C@H](C)NC(=O)[C@H](Cc2ccc(O)c([N+](=O)[O-])c2)NC(=O)[C@H](CC(C)C)N(C)C(=O)[C@H](Cc2cn(C(C)(C)C(O)CCl)c3ccccc23)NC1=O` (stereo partly drawn) [rufomycinSS 3], the MIC (M. tuberculosis [2]) was 4.3 µM (≈ 4.88 µg/mL), the Kd [3] was 211 nM and the Kd [4] was 171 nM.
Compound `CC=CCC1NC(=O)C(CC(C)C)N2C(=O)C(CC(C)C2OCCCC)N(C)C(=O)C(C)NC(=O)C(Cc2ccc(O)c([N+](=O)[O-])c2)NC(=O)C(CC(C)C)N(C)C(=O)C(Cc2cn(C(C)(C)C(O)CCl)c3ccccc23)NC1=O` (stereo not drawn) [rufomycinSS 1] has a Kd [3] of 602 nM and a Kd [4] of 724 nM.
For `CC=CCC1NC(=O)C(CC(C)C)N2C(=O)C(CC(C)C2OCCCC)N(C)C(=O)C(C)NC(=O)C(Cc2ccc(O)c([N+](=O)[O-])c2)NC(=O)C(CC(C)C)N(C)C(=O)C(Cc2cn(C(C)(C)C(O)CCl)c3ccccc23)NC1=O` (stereo not drawn) [rufomycinSS 2], the Kd [3] was 27 nM and the Kd [4] was 29 nM.
